According to ChEMBL document CHEMBL3286094, “Synthesis and biological evaluation of novel bisbenzimidazoles as Escherichia coli topoisomerase IA inhibitors and potential antibacterial agents” (J Med Chem, 2014):
Values after ≈ are worked out from the molar mass of the structure shown. Active and inactive are the calls of the source. The rule behind the calls is not given here.

How the values were obtained:
Escherichia coli [1] = assay: Antibacterial activity against ciprofloxacin-resistant Escherichia coli 72 assessed as growth inhibition after 18 to 24 hrs by broth microdilution method; assay type: functional
Escherichia coli [2] = assay: Bactericidal activity against gentamicin/kanamycin/tetracycline/nalidixic acid-resistant Escherichia coli 360 by agar plating method; assay type: functional
Escherichia coli [3] = assay: Antibacterial activity against ampicillin/kanamycin/trimethoprim/tetracyclin/ciprofloxacin/nalidixic acid-resistant Escherichia coli 81 assessed as growth inhibition after 18 to 24 hrs by broth microdilution method; assay type: functional
[4] = Inhibition of Escherichia coli DNA topoisomerase-1A using supercoiled pHOT1 plasmid DNA as substrate assessed as inhibition of DNA relaxation after 30 mins by agarose gel electrophoresis
Outline: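 Supercoiled plasmid DNA incubated with E. coli Topo IA in the presence of compound at […]. Relaxation products were resolved by electrophoresis on 1% agarose gel.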

Escherichia coli [5] = assay: Bactericidal activity against ampicillin/tetracycline/piperacillin-resistant Escherichia coli WB31 isolated from water source by agar plating method
Escherichia coli [6] = assay: Bactericidal activity against cefazolinl/ampicillin/piperacillin/cefuroxime/cefepime/cefotaxime/tetracycline/ciprofloxacin-resistant Escherichia coli NG3 isolated from water source by agar plating method
Escherichia coli [7] = assay: Antibacterial activity against multidrug-resistant Escherichia coli IP9 isolated from water source assessed as growth inhibition after 18 to 24 hrs by broth microdilution method
Escherichia coli [8] = assay: Antibacterial activity against Escherichia coli DH5[alpha] assessed as growth inhibition after 18 to 24 hrs by broth microdilution method; assay type: functional
Escherichia coli [9] = assay: Bactericidal activity against tetracycline/trimethoprim-resistant Escherichia coli IST isolated from water source by agar plating method
Escherichia coli [10] = assay: Bactericidal activity against chloroamphenicol/ampicillin/kanamycin/trimethoprim/ciprofloxacin/nalidixic acid-resistant Escherichia coli 85 by agar plating method; assay type: functional
Escherichia coli [11] = assay: Antibacterial activity against ampicillin/chloramphenicol/ciprofloxacin/gentamicin/tetracycline-resistant Escherichia coli 401 assessed as growth inhibition after 18 to 24 hrs by broth microdilution method; assay type: functional
Escherichia coli [12] = assay: Bactericidal activity against multidrug-resistant Escherichia coli IP9 isolated from water source by agar plating method
Escherichia coli [13] = assay: Antibacterial activity against cefazolinl/ampicillin/piperacillin/cefuroxime/cefepime/cefotaxime/tetracycline/trimethoprim-resistant Escherichia coli KK16 isolated from water source assessed as growth inhibition after 18 to 24 hrs by broth microdilution method
[14] = Binding affinity to d(ATATATATATATAT)2 DNA (unknown origin) by fluorescence spectroscopic analysis
Outline: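 Fluorescence titration of the compound with a poly(AT) DNA sequence, with the binding constant derived from the titration.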

Escherichia coli [15] = assay: Antibacterial activity against Escherichia coli ATCC 25922 in iv dosed Balb/c neutropenic thigh infection model assessed as concentration required to cause 3 log10CFU reduction per gram of thigh administered as single bolus dose at 2 hrs post inoculation measured after 24 hrs; assay type: functional
Outline: (§1)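 Neutropenic thigh infection with E. coli ATCC 25922. Compound was dosed at 3 and 5 mg/kg body weight/day. Read-out was thigh bacterial burden, expressed as log reduction and compared with the static level.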

Escherichia coli [16] = assay: Antibacterial activity against Escherichia coli ATCC 25922 in iv dosed Balb/c systemic infection model assessed as increase in survival administered single bolus dose measured every day for 7 days; assay type: functional
Outline: (§2)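 Mice were infected intraperitoneally with E. coli ATCC 25922 suspended in saline. Treatment was a single bolus intravenous tail-vein injection at 3, 5 or 7 mg/kg body weight, dissolved in sterile water. A vehicle-only group served as control. Survival was monitored after infection.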

Escherichia coli [17] = assay: Antibacterial activity against Escherichia coli ATCC 25922 in iv dosed Balb/c neutropenic thigh infection model assessed as reduction of bacterial burden in thigh administered as single bolus dose at 2 hrs post inoculation measured after 24 hrs; assay type: functional; outline: as §1
Escherichia coli [18] = assay: Antibacterial activity against Escherichia coli ATCC 25922 in Balb/c systemic infection model assessed as increase in survival at 7 mg/kg, iv administered single bolus dose measured every day for 7 days relative to vehicle-treated control; assay type: functional; conditions: ATCC 25922, in Mus musculus, 168 h; outline: as §2
Escherichia coli [19] = assay: Inhibition of Escherichia coli DNA topoisomerase-1A using supercoiled pHOT1 plasmid DNA as substrate assessed as inhibition of DNA relaxation at 5 to 100 uM after 30 mins by agarose gel electrophoresis in presence of 25 mM MgCl2
Escherichia coli [20] = assay: Binding affinity to Escherichia coli DNA topoisomerase-1A by isothermal titration calorimetric analysis in presence of MgCl2/KCl
Outline: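 Isothermal titration calorimetry with sequential injections of EcTopo 1A into the compound solution. Raw heats were corrected using injections of identical amounts of EcTopo 1A into buffer alone. Binding affinity constant and binding free energy were derived from the thermogram.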

Escherichia coli [21] = assay: Antibacterial activity against Escherichia coli ATCC 25922 in iv dosed Balb/c neutropenic thigh infection model assessed as concentration required to cause 1 log10CFU reduction per gram of thigh administered as single bolus dose at 2 hrs post inoculation measured after 24 hrs; assay type: functional; outline: as §1

| SMILES | MIC50 (Escherichia coli [1]) [µg/mL] | MIC90 (Escherichia coli [1]) [µg/mL] | MBC (Escherichia coli [2]) [µg/mL] | MIC50 (Escherichia coli [3]) [µg/mL] | MIC90 (Escherichia coli [3]) [µg/mL] | IC50 [4] [µM] | MBC (Escherichia coli [5]) [µg/mL] | MBC (Escherichia coli [6]) [µg/mL] | MIC50 (Escherichia coli [7]) [µg/mL] | MIC90 (Escherichia coli [7]) [µg/mL] | MIC50 (Escherichia coli [8]) [µg/mL] | MIC90 (Escherichia coli [8]) [µg/mL] | MBC (Escherichia coli [9]) [µg/mL] | MBC (Escherichia coli [10]) [µg/mL] | MIC50 (Escherichia coli [11]) [µg/mL] | MIC90 (Escherichia coli [11]) [µg/mL] | MBC (Escherichia coli [12]) [µg/mL] | MIC50 (Escherichia coli [13]) [µg/mL] | MIC90 (Escherichia coli [13]) [µg/mL] | further results |
| --- | --- | --- | --- | --- | --- | --- | --- | --- | --- | --- | --- | --- | --- | --- | --- | --- | --- | --- | --- | --- |
| CCCN1CCN(c2ccc3nc(-c4ccc5nc(-c6ccc(OC)c(OC)c6)[nH]c5c4)[nH]c3c2)CC1 | 2 (≈ 4.03 µM) | 3.4 (≈ 6.85 µM) | 16 (≈ 32.2 µM) | 8 (≈ 16.1 µM) | 14.5 (≈ 29.2 µM) | 3 | 16 (≈ 32.2 µM) | 8 (≈ 16.1 µM) | 8 (≈ 16.1 µM) | 15.4 (≈ 31 µM) | 2 (≈ 4.03 µM) | 3.2 (≈ 6.44 µM) | 16 (≈ 32.2 µM) | 16 (≈ 32.2 µM) | 4 (≈ 8.05 µM) | 7.2 (≈ 14.5 µM) | 16 (≈ 32.2 µM) | 2 (≈ 4.03 µM) | 3.7 (≈ 7.45 µM) |  |
| CCCN1CCN(c2ccc3nc(-c4ccc5nc(-c6ccc(OCC)cc6)[nH]c5c4)[nH]c3c2)CC1 | 2 (≈ 4.16 µM) | 3.1 (≈ 6.45 µM) | 2 (≈ 4.16 µM) | 1 (≈ 2.08 µM) | 1.6 (≈ 3.33 µM) | 2 | 2 (≈ 4.16 µM) | 2 (≈ 4.16 µM) | 1 (≈ 2.08 µM) | 3.1 (≈ 6.45 µM) | 0.2 (≈ 0.416 µM) | 0.8 (≈ 1.66 µM) | 2 (≈ 4.16 µM) | 2 (≈ 4.16 µM) | 1 (≈ 2.08 µM) | 1.7 (≈ 3.54 µM) | 4 (≈ 8.32 µM) | 0.5 (≈ 1.04 µM) | 1.8 (≈ 3.75 µM) | K [14]: 7 ×10⁷ /M; Activity (Escherichia coli [15]): 5 mg/kg/day; Activity (Escherichia coli [16]): Dose-dependent effect; ED50 (Escherichia coli [16]; ATCC 25922, in Mus musculus, 168 h): 5 mg/kg; Activity (Escherichia coli [17]): Dose-dependent effect; MIC50 (Escherichia coli [17]; ATCC 25922, Thigh): 0.2 µg/mL (≈ 0.416 µM); survival at 7 mg/kg (Escherichia coli [18]): 75%; inhibition (Escherichia coli [19]): Active; Ka (Escherichia coli [20]): 6.8 ×10⁶ /M; Activity (Escherichia coli [21]): 3 mg/kg/day |
| COc1ccc(-c2nc3ccc(-c4nc5ccc(N6CCN(c7ccncc7)CC6)cc5[nH]4)cc3[nH]2)cc1OC | 1 (≈ 1.88 µM) | 1.6 (≈ 3.01 µM) | 2 (≈ 3.76 µM) | 2 (≈ 3.76 µM) | 3.1 (≈ 5.83 µM) | 6.2 | 4 (≈ 7.52 µM) | 2 (≈ 3.76 µM) | 2 (≈ 3.76 µM) | 3.6 (≈ 6.77 µM) | 0.5 (≈ 0.941 µM) | 1.8 (≈ 3.39 µM) | 1 (≈ 1.88 µM) | 4 (≈ 7.52 µM) | 1 (≈ 1.88 µM) | 1.6 (≈ 3.01 µM) | 4 (≈ 7.52 µM) | 1 (≈ 1.88 µM) | 1.7 (≈ 3.2 µM) |  |
| CCOc1ccc(-c2nc3ccc(-c4nc5ccc(N6CCN(CCN(C)C)CC6)cc5[nH]4)cc3[nH]2)cc1 | 32 (≈ 62.8 µM) | 57.2 (≈ 112 µM) | 128 (≈ 251 µM) | 32 (≈ 62.8 µM) | 60.2 (≈ 118 µM) | 9.4 | 32 (≈ 62.8 µM) | 16 (≈ 31.4 µM) | 64 (≈ 126 µM) | 118 (≈ 232 µM) | 1 (≈ 1.96 µM) | 14.5 (≈ 28.5 µM) | 64 (≈ 126 µM) | 32 (≈ 62.8 µM) | 16 (≈ 31.4 µM) | 30.4 (≈ 59.6 µM) | 128 (≈ 251 µM) | 16 (≈ 31.4 µM) | 27.6 (≈ 54.2 µM) |  |
| CCOc1ccc(-c2nc3ccc(-c4nc5ccc(N6CCN(CC)CC6)cc5[nH]4)cc3[nH]2)cc1 | 4 (≈ 8.57 µM) | 7.2 (≈ 15.4 µM) | 64 (≈ 137 µM) | 4 (≈ 8.57 µM) | 6.5 (≈ 13.9 µM) | 5.8 | 8 (≈ 17.1 µM) | 8 (≈ 17.1 µM) | 4 (≈ 8.57 µM) | 7.2 (≈ 15.4 µM) | 0.5 (≈ 1.07 µM) | 0.7 (≈ 1.5 µM) | 8 (≈ 17.1 µM) | 8 (≈ 17.1 µM) | 2 (≈ 4.29 µM) | 3.7 (≈ 7.93 µM) | 8 (≈ 17.1 µM) | 1 (≈ 2.14 µM) | 1.8 (≈ 3.86 µM) |  |
| COc1ccc(-c2nc3ccc(-c4nc5ccc(N6CCN(c7ncccn7)CC6)cc5[nH]4)cc3[nH]2)cc1OC | 16 (≈ 30 µM) | 30.1 (≈ 56.5 µM) |  | 16 (≈ 30 µM) | 29.7 (≈ 55.8 µM) | 6.2 | 32 (≈ 60.1 µM) | 32 (≈ 60.1 µM) | 128 (≈ 240 µM) |  | 2 (≈ 3.76 µM) | 3.6 (≈ 6.76 µM) | 32 (≈ 60.1 µM) | 64 (≈ 120 µM) | 16 (≈ 30 µM) | 29 (≈ 54.4 µM) |  | 16 (≈ 30 µM) | 30.4 (≈ 57.1 µM) |  |
